Common to all, as to type: ADME, organism-based
Details in all cases: in vivo

Data set [1] has as its system Pancreas. Kind of data set: Biodistribution in pancreas of C57BL/6 mouse bearing mouse B16-F0 cells at 0.74 to 0.92 MBq, iv after 24 hrs. The essentials:
(§1)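 Male C57BL6 mice with s.c. left-flank B16-F0 melanoma (5 × 10⁵ cells in PBS). Two mice per time point frozen in liquid nitrogen after CO₂ sacrifice. Eight 40 µm whole-body cryosections per mouse read by multiwire proportional counter. cpm/mm² converted to kBq/g and expressed as %ID/g.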

In data set [2] the test system is Kidney. Kind of data set: Biodistribution in kidney of C57BL/6 mouse bearing mouse B16-F0 cells at 0.74 to 0.92 MBq, iv after 72 hrs. The essentials:
as §1

Data set [3] deals with Blood. Kind of data set: Biodistribution in blood of C57BL/6 mouse bearing mouse B16-F0 cells at 0.74 to 0.92 MBq, iv after 24 hrs. The essentials: as §1
Data set [4] concerns Muscle tissue. As to the kind of experiment: Biodistribution in muscle of C57BL/6 mouse bearing mouse B16-F0 cells at 0.74 to 0.92 MBq, iv after 24 hrs. The essentials: as §1
Data set [5] concerns Bone marrow. Kind of data set: Biodistribution in bone marrow of C57BL/6 mouse bearing mouse B16-F0 cells at 0.74 to 0.92 MBq, iv after 1 hr. The method in brief: as §1
A short description of data set [6]: Biodistribution in gall bladder of C57BL/6 mouse bearing mouse B16-F0 cells at 0.74 to 0.92 MBq, iv after 3 hrs. The essentials:
as §1

Data set [7] is described as follows: Biodistribution in gall bladder of C57BL/6 mouse bearing mouse B16-F0 cells at 0.74 to 0.92 MBq, iv after 1 hr. The method in brief: as §1
Data set [8] in a line: Biodistribution in glandula seminalis of C57BL/6 mouse bearing mouse B16-F0 cells at 0.74 to 0.92 MBq, iv after 1 hr. The essentials: as §1
A short description of data set [9]: Biodistribution in glandula seminalis of C57BL/6 mouse bearing mouse B16-F0 cells at 0.74 to 0.92 MBq, iv after 3 hrs. The method in brief:
as §1

Data set [10] can be described thus: Biodistribution in glandula seminalis of C57BL/6 mouse bearing mouse B16-F0 cells at 0.74 to 0.92 MBq, iv after 6 hrs. The method in brief: as §1
The nature of data set [11]: Biodistribution in intestinal content of C57BL/6 mouse bearing mouse B16-F0 cells at 0.74 to 0.92 MBq, iv after 72 hrs. The essentials:
as §1

Data set [12] can be described thus: Ratio of drug level in tumor to brain of C57BL/6 mouse bearing mouse B16-F0 cells at 0.74 to 0.92 MBq, iv after 24 hrs. The method in brief:
(§2)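 Tumour and organ radioactive concentrations came from whole-body cryosection counting (40 µm slices, eight per mouse, two mice per time) after tail-vein injection of the [¹²⁵I]-labelled compound (0.1 µmol) into male C57BL6 mice bearing s.c. B16-F0 melanoma. Each value is the ratio of the tumour concentration to the organ concentration.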

Data set [13] has as its system Brain. Kind of data set: Biodistribution in brain of C57BL/6 mouse bearing mouse B16-F0 cells at 0.74 to 0.92 MBq, iv after 72 hrs. The method in brief: as §1
The nature of data set [14]: Ratio of drug level in tumor to brain of C57BL/6 mouse bearing mouse B16-F0 cells at 0.74 to 0.92 MBq, iv after 72 hrs. The essentials: as §2
The subject of data set [15] is Brain. Kind of data set: Biodistribution in brain of C57BL/6 mouse bearing mouse B16-F0 cells at 0.74 to 0.92 MBq, iv after 24 hrs. The essentials: as §1

Turning to `CCN(CC)CCNC(=O)c1cc2cc([125I])ccc2[nH]1.Cl`, the Drug uptake is 0.09 % ID/g in data set [1], 0.71 % ID/g in [2], 0.1 % ID/g in data set [3] and 0.19 % ID/g in data set [4].

On to `CCN(CC)CCNC(=O)c1cnc2cc([125I])ccc2n1.Cl.Cl`, for which the Drug uptake in data set [5] worked out at 4.58 % ID/g.

Regarding `CCN(CC)CCNC(=O)c1ccc2cncc([125I])c2n1.Cl.Cl`, the Drug uptake in data set [6] stood at 41.51 % ID/g.

For `CCN(CC)CCNC(=O)c1ccc([125I])nc1.Cl.Cl`, the Drug uptake worked out at 8.68 % ID/g in data set [7]; 6.79 % ID/g in data set [8]; 3.78 % ID/g in data set [9]; 6.78 % ID/g in [6]; 3.55 % ID/g in data set [10].

For `CCN(CC)CCNC(=O)c1c[nH]c2ccc([125I])cc2c1=O.Cl.Cl`, the Drug uptake in [11] came out at 0.7 % ID/g; in data set [13] it was 0.1 % ID/g; in data set [3], 0.22 % ID/g; in [15] it was 0.04 % ID/g. Moreover, the Ratio in [12] is reported as 68.5; in data set [14], 23.5.

The record behind these values is ChEMBL document CHEMBL1150393, “Evaluation of radiolabeled (hetero)aromatic analogues of N-(2-diethylaminoethyl)-4-iodobenzamide for imaging and targeted radionuclide therapy of melanoma” (J Med Chem, 2008).
